{
  "source": "paper PMC7740640",
  "about": "(Xenobiotica; the fate of foreign compounds in biological …, 2020)",
  "type_in_all_cases": "in vitro ADME",
  "key": {"[1]": {"tested_on": "human liver microsomes (HLM)", "assay": "Formation of C151 from C152", "method_in_brief": "(§1)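 Probes hold 5–20 pmol P450 in 0.1 M Na-HEPES pH 7.4 with 60 mM KCl. C152 added from 0.5 or 4 mM acetone stock; reaction started with 500 μM NADPH (final), run 5 min at 30 °C with shaking. Quenched with isopropanol containing phenacetin internal standard, then centrifuged. C151 quantified by reverse-phase LC with ESI-positive MRM MS/MS (m/z 230.16→157.2). Michaelis–Menten or Hill fit; normalized per P450 (Supersomes) or CPR (HLM).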"}, "CYP3A4 [2]": {"target": "T1, CYP3A4 (Homo sapiens, UniProt P08684)", "T1 sequence (P08684 2-503 limits assumed)": "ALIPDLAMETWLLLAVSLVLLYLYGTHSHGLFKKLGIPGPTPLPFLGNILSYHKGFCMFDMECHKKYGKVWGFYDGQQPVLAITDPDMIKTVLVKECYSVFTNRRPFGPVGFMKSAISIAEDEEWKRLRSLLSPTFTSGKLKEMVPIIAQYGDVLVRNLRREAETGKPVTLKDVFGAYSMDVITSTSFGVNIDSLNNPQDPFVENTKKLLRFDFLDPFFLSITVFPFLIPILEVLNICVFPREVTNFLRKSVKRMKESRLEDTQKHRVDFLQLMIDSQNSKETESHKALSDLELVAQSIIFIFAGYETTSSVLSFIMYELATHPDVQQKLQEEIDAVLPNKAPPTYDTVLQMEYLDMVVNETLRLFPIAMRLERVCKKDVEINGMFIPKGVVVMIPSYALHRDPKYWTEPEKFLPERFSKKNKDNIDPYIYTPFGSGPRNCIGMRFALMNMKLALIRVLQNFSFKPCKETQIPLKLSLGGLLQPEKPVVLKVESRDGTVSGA", "assay": "C152 metabolism", "details": "for Specific rate: CYP3A4", "method_in_brief": "(§2)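 Human P450s in Supersomes that co-express human CPR and cytochrome b5. Reaction in 0.1 M Na-HEPES pH 7.4 with 60 mM KCl, stirred at 30 °C. C152 0.1–30 μM added from acetone stock; 200 μM NADPH starts it. Fluorescence rise read at 500 nm (isosbestic, mono-demethylation step). Rate is the linear slope over 3–5 min, scaled by the C151–C152 fluorescence difference. Michaelis–Menten or Hill fit, Vmax per P450, 2–6 runs; rate at 30 μM computed from fit.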"}, "CYP2C9": {"target": "CYP2C9 (Homo sapiens, UniProt P11712)", "sequence (P11712 whole entry)": "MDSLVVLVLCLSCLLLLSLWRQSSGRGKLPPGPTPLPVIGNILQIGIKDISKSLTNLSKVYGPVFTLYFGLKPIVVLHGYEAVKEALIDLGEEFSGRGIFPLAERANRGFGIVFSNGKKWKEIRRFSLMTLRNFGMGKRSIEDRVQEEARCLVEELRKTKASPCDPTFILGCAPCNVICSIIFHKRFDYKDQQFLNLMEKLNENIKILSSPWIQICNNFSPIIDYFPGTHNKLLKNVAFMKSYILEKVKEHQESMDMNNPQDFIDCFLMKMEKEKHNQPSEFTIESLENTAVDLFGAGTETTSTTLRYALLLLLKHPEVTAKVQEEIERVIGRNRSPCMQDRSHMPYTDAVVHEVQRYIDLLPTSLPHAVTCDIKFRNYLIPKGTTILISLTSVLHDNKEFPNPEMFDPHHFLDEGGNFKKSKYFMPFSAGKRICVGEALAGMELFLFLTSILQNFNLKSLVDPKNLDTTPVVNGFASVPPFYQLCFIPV", "assay": "C152 metabolism", "details": "for Specific rate: CYP2C9", "method_in_brief": "as §2"}, "CYP3A5 [3]": {"target": "T2, CYP3A5 (Homo sapiens, UniProt P20815)", "T2 sequence (P20815 whole entry)": "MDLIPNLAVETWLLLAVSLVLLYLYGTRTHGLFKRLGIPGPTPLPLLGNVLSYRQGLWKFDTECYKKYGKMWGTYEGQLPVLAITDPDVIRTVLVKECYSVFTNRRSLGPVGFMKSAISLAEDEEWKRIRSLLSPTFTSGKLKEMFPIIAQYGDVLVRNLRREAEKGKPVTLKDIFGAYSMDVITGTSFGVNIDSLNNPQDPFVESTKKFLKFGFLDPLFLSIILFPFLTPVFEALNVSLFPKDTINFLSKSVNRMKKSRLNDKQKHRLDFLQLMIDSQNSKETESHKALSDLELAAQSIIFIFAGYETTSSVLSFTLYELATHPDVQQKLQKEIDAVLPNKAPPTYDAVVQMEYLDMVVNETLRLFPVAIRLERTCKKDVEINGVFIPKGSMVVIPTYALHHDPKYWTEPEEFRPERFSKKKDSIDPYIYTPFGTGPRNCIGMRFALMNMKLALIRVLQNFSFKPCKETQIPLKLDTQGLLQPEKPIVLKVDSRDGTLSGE", "assay": "Projected involvement in C152 metabolism in HLM", "method_in_brief": "(§3)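 Calculated values, no new incubations. Each of seven C152-metabolizing P450s has a fractional content in the pooled HLM P450 pool (LC-MS/MS MRM). That fraction is multiplied by its Supersome Vmax (saturation) or by its rate at 30 μM C152 from Hill or Michaelis–Menten parameters. Expected participation (% TNR) is each normalized rate divided by the sum of all seven.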"}, "CYP3A4 [4]": {"target": "T1, CYP3A4", "assay": "Projected involvement in C152 metabolism in HLM", "method_in_brief": "as §3"}, "CYP2C8": {"target": "T3, CYP2C8 (Homo sapiens, UniProt P10632)", "T3 sequence (P10632 1-490)": "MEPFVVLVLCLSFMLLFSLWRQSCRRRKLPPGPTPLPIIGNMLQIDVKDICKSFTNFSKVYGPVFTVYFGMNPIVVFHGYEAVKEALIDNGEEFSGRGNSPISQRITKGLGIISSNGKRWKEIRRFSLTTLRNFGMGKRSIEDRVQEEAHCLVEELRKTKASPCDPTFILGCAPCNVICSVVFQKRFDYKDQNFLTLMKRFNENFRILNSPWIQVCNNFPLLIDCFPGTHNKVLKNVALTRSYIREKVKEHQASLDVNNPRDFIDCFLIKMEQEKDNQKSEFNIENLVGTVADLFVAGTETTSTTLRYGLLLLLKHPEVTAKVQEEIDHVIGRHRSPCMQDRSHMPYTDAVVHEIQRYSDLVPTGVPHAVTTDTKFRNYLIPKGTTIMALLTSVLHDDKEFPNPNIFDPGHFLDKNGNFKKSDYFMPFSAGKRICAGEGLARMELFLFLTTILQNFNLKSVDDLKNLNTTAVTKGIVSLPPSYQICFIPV", "assay": "Projected involvement in C152 metabolism in HLM"}, "CYP2C19 [5]": {"target": "T4, CYP2C19 (Homo sapiens, UniProt P33261)", "T4 sequence (P33261 whole entry)": "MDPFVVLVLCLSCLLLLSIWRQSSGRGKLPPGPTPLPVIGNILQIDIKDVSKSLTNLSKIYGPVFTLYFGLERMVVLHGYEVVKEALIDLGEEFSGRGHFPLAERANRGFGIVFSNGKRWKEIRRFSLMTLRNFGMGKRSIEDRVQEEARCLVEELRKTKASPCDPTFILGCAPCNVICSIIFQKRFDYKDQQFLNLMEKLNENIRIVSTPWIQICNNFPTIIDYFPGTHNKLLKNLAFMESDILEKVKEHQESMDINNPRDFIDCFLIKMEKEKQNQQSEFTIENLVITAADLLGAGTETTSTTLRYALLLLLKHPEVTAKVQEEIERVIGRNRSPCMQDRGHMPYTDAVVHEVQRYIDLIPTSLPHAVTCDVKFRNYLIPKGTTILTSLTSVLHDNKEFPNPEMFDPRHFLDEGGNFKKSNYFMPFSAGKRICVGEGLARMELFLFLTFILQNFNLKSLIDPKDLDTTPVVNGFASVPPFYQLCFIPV", "assay": "Projected involvement in C152 metabolism in HLM", "method_in_brief": "as §3"}, "CYP2D6": {"target": "CYP2D6 (Homo sapiens, UniProt P10635)", "sequence (P10635 whole entry)": "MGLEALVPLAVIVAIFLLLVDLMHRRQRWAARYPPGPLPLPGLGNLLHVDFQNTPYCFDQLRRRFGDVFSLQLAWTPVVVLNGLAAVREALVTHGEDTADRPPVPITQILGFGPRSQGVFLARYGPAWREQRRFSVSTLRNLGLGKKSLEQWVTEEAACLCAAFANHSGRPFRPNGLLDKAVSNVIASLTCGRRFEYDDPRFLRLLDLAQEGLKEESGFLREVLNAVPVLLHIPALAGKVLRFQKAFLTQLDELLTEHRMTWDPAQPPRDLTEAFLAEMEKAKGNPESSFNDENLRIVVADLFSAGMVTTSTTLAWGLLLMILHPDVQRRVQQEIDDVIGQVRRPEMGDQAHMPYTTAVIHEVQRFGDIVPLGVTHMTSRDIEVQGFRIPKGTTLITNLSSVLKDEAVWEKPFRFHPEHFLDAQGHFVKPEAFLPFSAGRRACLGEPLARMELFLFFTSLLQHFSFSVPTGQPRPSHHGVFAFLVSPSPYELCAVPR", "assay": "C152 metabolism by Supersomes containing CYP2D6", "details": "recombinant CYP2D6 Supersomes"}, "[6]": {"tested_on": "human liver microsomes (HLM)", "assay": "C152 metabolism", "method_in_brief": "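Pooled 50-donor mixed-gender human liver microsomes. Continuous single-wavelength fluorimetry at 500 nm in 0.1 M Na-HEPES pH 7.4 with 60 mM KCl, stirred at 30 °C. C152 0.1–30 μM from acetone stock; 200 μM NADPH starts it. Linear slope over 3–5 min, scaled by the C151–C152 fluorescence difference. Normalized to CPR, measured as NADPH-dependent cytochrome c reduction rate. Michaelis–Menten or Hill fit, 2–6 runs.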"}, "CYP2C19 [7]": {"target": "T4, CYP2C19", "assay": "Formation of C151 from C152", "details": "SS(2C19)", "method_in_brief": "as §1"}, "CYP3A5 [8]": {"target": "T2, CYP3A5", "assay": "C152 metabolism", "details": "for Specific rate: CYP3A5", "method_in_brief": "as §2"}, "CYP2C19 [9]": {"target": "T4, CYP2C19", "assay": "C152 metabolism", "details": "for Specific rate: CYP2C19", "method_in_brief": "as §2"}, "[10]": {"details": "read-out: KM or S50 (Formation of C151, LC-MS), Michaelis-Menten fit"}, "[11]": {"details": "at 30 μM C152, calculated from fit parameters"}, "[12]": {"details": "at saturation (Vmax in Supersomes)"}, "[13]": {"details": "at saturation of all P450 species"}, "[14]": {"details": "at saturation of all P450 species, % TNR"}},
  "note": "Several values for one entry are separate records, joined by “and”; a condition that tells them apart may be missing. Identical values can stand only once.",
  "data": [
    {"smiles": "CN(C)c1ccc2c(C(F)(F)F)cc(=O)oc2c1", "note": "[C152, 7-Dimethylamino-4-trifluromethylcoumarin]", "values": [
      {"measurement": "Vmax (Formation of C151, LC-MS)", "setting": "[1]; mol C151 formed, normalized per CPR", "result": "1.3 ± 0.2", "unit": "min⁻¹"},
      {"measurement": "Km", "setting": "[1]; [10]", "result": "3 ± 0.5", "unit": "µM"},
      {"measurement": "Specific rate", "setting": "CYP3A4 [2]; [11]", "result": 16.5, "unit": "min⁻¹"},
      {"measurement": "Specific rate", "setting": "CYP3A4 [2]; [12]", "result": 17.3, "unit": "min⁻¹"},
      {"measurement": "N, Hill coefficient (C152 metabolism, fluorimetric assay)", "setting": "CYP3A4 [2]; SS(3A4)", "result": "1.6±0.2"},
      {"measurement": "Vmax (C152 metabolism, fluorimetric assay)", "setting": "CYP3A4 [2]; SS(3A4), mol C152 per mol P450 per min", "result": "17 ± 3", "unit": "min⁻¹"},
      {"measurement": "Fraction of C151 formed, Fluorimetry", "setting": "CYP3A4 [2]; SS(3A4), scanning fluorimetry with PCA", "result": "2.5±0.3", "unit": "%"},
      {"measurement": "Km", "setting": "CYP3A4 [2]; read-out: KM or S50 (C152 metabolism, fluorimetric assay), SS(3A4), Hill fit (S50), 30 °C, pH 7.4", "result": "4.5 ± 1.2", "unit": "µM"},
      {"measurement": "Specific rate", "setting": "CYP2C9; [11]", "result": 2.0, "unit": "min⁻¹"},
      {"measurement": "Specific rate", "setting": "CYP2C9; [12]", "result": 3.9, "unit": "min⁻¹"},
      {"measurement": "Vmax (C152 metabolism, fluorimetric assay)", "setting": "CYP2C9; SS(2C9), mol C152 per mol P450 per min", "result": "3.9 ± 1.2", "unit": "min⁻¹"},
      {"measurement": "Km", "setting": "CYP2C9; read-out: KM or S50 (C152 metabolism, fluorimetric assay), SS(2C9), Michaelis-Menten fit, 30 °C, pH 7.4", "result": "29 ± 8", "unit": "µM"},
      {"measurement": "Normalized rate", "setting": "CYP3A5 [3]; at 30 μM C152", "result": 0.074, "unit": "min⁻¹"},
      {"measurement": "Expected participation", "setting": "CYP3A5 [3]; at 30 μM C152, % TNR", "result": 0.61, "unit": "%"},
      {"measurement": "Normalized rate", "setting": "CYP3A5 [3]; [13]", "result": 0.120, "unit": "min⁻¹"},
      {"measurement": "Expected participation", "setting": "CYP3A5 [3]; [14]", "result": 0.91, "unit": "%"},
      {"measurement": "Normalized rate", "setting": "CYP3A4 [4]; at 30 μM C152", "result": 10.3, "unit": "min⁻¹"},
      {"measurement": "Expected participation", "setting": "CYP3A4 [4]; at 30 μM C152, % TNR", "result": "84% and 84.75%"},
      {"measurement": "Normalized rate", "setting": "CYP3A4 [4]; [13]", "result": 10.8, "unit": "min⁻¹"},
      {"measurement": "Normalized rate", "setting": "CYP2C8; at 30 μM C152", "result": 0.020, "unit": "min⁻¹"},
      {"measurement": "Expected participation", "setting": "CYP2C8; at 30 μM C152, % TNR", "result": 0.16, "unit": "%"},
      {"measurement": "Normalized rate", "setting": "CYP2C8; [13]", "result": 0.022, "unit": "min⁻¹"},
      {"measurement": "Expected participation", "setting": "CYP2C8; [14]", "result": 0.17, "unit": "%"},
      {"measurement": "Normalized rate", "setting": "CYP2C19 [5]; at 30 μM C152", "result": 0.026, "unit": "min⁻¹"},
      {"measurement": "Expected participation", "setting": "CYP2C19 [5]; at 30 μM C152, % TNR", "result": "0.2% and 0.22%"},
      {"measurement": "Normalized rate", "setting": "CYP2C19 [5]; [13]", "result": 0.031, "unit": "min⁻¹"},
      {"measurement": "Expected participation", "setting": "CYP2C19 [5]; [14]", "result": 0.24, "unit": "%"},
      {"measurement": "activity with C152", "setting": "CYP2D6", "result": "no detectable activity"},
      {"measurement": "N, Hill coefficient (C152 metabolism, fluorimetric assay)", "setting": "[6]", "result": "1.8±0.3"},
      {"measurement": "Vmax (C152 metabolism, fluorimetric assay)", "setting": "[6]; normalized per concentration of CPR", "result": "58 ± 24", "unit": "min⁻¹"},
      {"measurement": "Km", "setting": "[6]; read-out: KM or S50 (C152 metabolism, fluorimetric assay), Hill fit (S50), 30 °C, pH 7.4", "result": "4.5 ± 1.5", "unit": "µM"},
      {"measurement": "Fraction of C151 formed, Fluorimetry", "setting": "[6]; scanning fluorimetry with PCA", "result": "5.7±2.0", "unit": "%"},
      {"measurement": "Fraction of C151 formed, LC-MS", "setting": "CYP2C19 [7]; C151 formed over total C152 metabolized", "result": "5.6±0.4", "unit": "%"},
      {"measurement": "Vmax (Formation of C151, LC-MS)", "setting": "CYP2C19 [7]; mol C151 formed per mol P450 per min", "result": "0.43 ± 0.03", "unit": "min⁻¹"},
      {"measurement": "Km", "setting": "CYP2C19 [7]; [10]", "result": "6.7 ± 1.5", "unit": "µM"},
      {"measurement": "Specific rate", "setting": "CYP3A5 [8]; [11]", "result": 9.5, "unit": "min⁻¹"},
      {"measurement": "Specific rate", "setting": "CYP3A5 [8]; [12]", "result": 15.3, "unit": "min⁻¹"},
      {"measurement": "Vmax (C152 metabolism, fluorimetric assay)", "setting": "CYP3A5 [8]; SS(3A5), mol C152 per mol P450 per min", "result": "15 ± 4", "unit": "min⁻¹"},
      {"measurement": "Km", "setting": "CYP3A5 [8]; read-out: KM or S50 (C152 metabolism, fluorimetric assay), SS(3A5), Michaelis-Menten fit, 30 °C, pH 7.4", "result": "19 ± 9", "unit": "µM"},
      {"measurement": "Specific rate", "setting": "CYP2C19 [9]; [11]", "result": 6.5, "unit": "min⁻¹"},
      {"measurement": "Specific rate", "setting": "CYP2C19 [9]; [12]", "result": 7.8, "unit": "min⁻¹"},
      {"measurement": "Vmax (C152 metabolism, fluorimetric assay)", "setting": "CYP2C19 [9]; SS(2C19), mol C152 per mol P450 per min", "result": "7.8 ± 3.4", "unit": "min⁻¹"},
      {"measurement": "Fraction of C151 formed, Fluorimetry", "setting": "CYP2C19 [9]; SS(2C19), scanning fluorimetry with PCA", "result": "3.2±2.4", "unit": "%"},
      {"measurement": "Km", "setting": "CYP2C19 [9]; read-out: KM or S50 (C152 metabolism, fluorimetric assay), SS(2C19), Michaelis-Menten fit, 30 °C, pH 7.4", "result": "5.7 ± 1.1", "unit": "µM"}
    ]}
  ]
}
